Assay results gathered from unrelated publications.
Target: Casein kinase II subunit alpha' (CSNK2A2, Homo sapiens, UniProt P19784)

| SMILES | test | conditions | measurement | value |
| --- | --- | --- | --- | --- |
| CCN(CC)CCNC(=O)c1c(C)[nH]c(/C=C2\C(=O)Nc3ccc(F)cc32)c1C | enzyme activity, inhibitor | 0.3 µM | inhibition | -22% |
| Nc1ncnc2occ(-c3ccc(NC(=O)Nc4cc(C(F)(F)F)ccc4F)cc3)c12 | enzyme activity, inhibitor | 20 µM | remaining activity | 41% |
| CCN(CC)c1ccc(C2=NNC(=O)CC2C)cc1[N+](=O)[O-] (stereo not drawn) | enzyme activity, inhibitor | 10 µM | remaining activity | 103% |
| O=C(Nc1cnn(-c2csc(C(=O)NC3COC3)c2)c1)Nc1c(F)cccc1Cl | enzyme activity, inhibitor | 5 µM | remaining activity | 96.6% |
| Cn1cnc(Br)c1C1=CN(c2ncnc3[nH]cnc23)CCS1 | enzyme activity, inhibitor, radiometric | 50 nM | inhibition | 19.7% |
| N#CCCc1ccc2c(c1)-c1[nH]c3ccc([N+](=O)[O-])cc3c1CC(=O)N2 | cell-free assay | 0.5 µM | remaining signal | 92.9% |
| CC(=O)C1=C(C)N(c2cccc(C(F)(F)F)c2)C(=O)N[C@@H]1c1ccc(C#N)nc1 | cell-free assay, competition with immobilised ligand | 1 µM | remaining binding | 75.7% |
| C=CC(=O)Nc1cc(Nc2nccc(Nc3cc(Cl)c(F)cc3C(C)(C)O)n2)c(OC)cc1N1CC[C@@H](N(C)C)C1 | enzyme activity, inhibitor | 1 µM | inhibition | -6% |
| CC(C)c1ccc(NC(=O)c2cccs2)c(-c2nc3ccccc3[nH]c2=O)c1 | enzyme activity, inhibitor | 1 µM | activity vs control | 121% |
| O=C(NCCCC1CCCCC1)c1ccc(CNC(=O)c2cnn(-c3ccccc3)c2C(F)(F)F)cc1 | cell-free assay, competition with immobilised ligand | 0.1 µM | remaining binding | 88% |
| CCCCNc1ncc2c(-c3ccc(F)cc3)nn(C[C@H]3CC[C@H](N)CC3)c2n1 | target engagement in cells, inhibitor, chemoproteomics | 20 mM | inhibition | -43.5% |
| COc1cc2ncnc(Nc3ccc(Oc4ccccc4)c(C)c3C)c2cc1OC | enzyme activity, inhibitor | 1 µM | inhibition | -1% |
| O=C(Nc1cccnn1)N1CCC(=Cc2cccc(Oc3ccc(C(F)(F)F)cn3)c2)CC1 | cell-free assay, competition with immobilised ligand | 1 µM | remaining binding | 100% |
| O=C(Nc1cnn(-c2csc(C(=O)NC3COC3)c2)c1)Nc1ccccc1Cl | enzyme activity, inhibitor | 5 µM | remaining activity | 97.3% |
| CSc1cccnc1N1CCN(Cc2nc3ccccc3[nH]2)CC1 | cell-free assay, competition with immobilised ligand | 1 µM | remaining binding | 100% |
| CNC(=O)c1cc(Oc2ccc(NC(=O)Nc3ccc(Cl)c(C(F)(F)F)c3)cc2)ccn1 | enzyme activity, inhibitor | 10 µM | inhibition | -30% |
| CC(C)(C)c1nc(-c2cccc(NS(=O)(=O)c3c(F)cccc3F)c2F)c(-c2ccnc(N)n2)s1 | enzyme activity, inhibitor, radiometric | 1 µM | remaining activity | 84% |
| Nc1c(C(=O)NCc2ccc(C(=O)NCCCC3CCCCC3)cc2)cnn1-c1ccccc1 | cell-free assay, competition with immobilised ligand | 0.1 µM | remaining binding | 100% |
| Cc1ccc(Nc2nccc(N(C)c3ccc4c(C)n(C)nc4c3)n2)cc1S(N)(=O)=O | enzyme activity, inhibitor | 0.3 µM | inhibition | -13% |
| CCS(=O)(=O)c1cc2cc(C[C@](O)(CC(C)(C)c3ccc(F)cc3C(N)=O)C(F)(F)F)[nH]c2cn1 | cell-free assay, competition with immobilised ligand | 1 µM | remaining binding | 92% |
| Cc1ccc(C(=O)Nc2ccc(CN3CCN(C)CC3)c(C(F)(F)F)c2)cc1C#Cc1cnc2cccnn12 | enzyme activity, inhibitor | 23.5 nM | remaining activity | 94% |
| Cc1cc(NC(=O)c2cccc3cc(-c4cccc5[nH]nc(N)c45)ccc23)ccc1F | enzyme activity, inhibitor | 0.1 µM | activity vs control | 109% |
| CS(=O)(=O)c1cc(C2(NC(=O)c3cncc4c3cnn4-c3ccc(F)cc3)CC2)ccn1 | cell-free assay, competition with immobilised ligand | 1 µM | remaining binding | 80% |
| O=C1NC(=O)c2cc(Nc3ccc(F)cc3)c(Nc3ccc(F)cc3)cc21 | cell-free assay, inhibitor | 0.5 µM | remaining signal | 104% |
